# Measured values pooled from the literature.
# Lines come from different studies, so protocols differ.
# EGFR L858R/T790M: Epidermal growth factor receptor (EGFR, Homo sapiens, UniProt P00533, L858R/T790M)
# EGFR: Epidermal growth factor receptor (EGFR, Homo sapiens, UniProt P00533)
# EGFR L858R: Epidermal growth factor receptor (EGFR, Homo sapiens, UniProt P00533, L858R)
# EGFR del747-750/T751S: Epidermal growth factor receptor (EGFR, Homo sapiens, UniProt P00533, del747-750/T751S)
# EGFR G719S: Epidermal growth factor receptor (EGFR, Homo sapiens, UniProt P00533, G719S)
# EGFR del746-750: Epidermal growth factor receptor (EGFR, Homo sapiens, UniProt P00533, del746-750)
# EGFR del747-752/P753S: Epidermal growth factor receptor (EGFR, Homo sapiens, UniProt P00533, del747-752/P753S)
# EGFR G719C: Epidermal growth factor receptor (EGFR, Homo sapiens, UniProt P00533, G719C)
# EGFR del752-759: Epidermal growth factor receptor (EGFR, Homo sapiens, UniProt P00533, del752-759)
# EGFR T790M: Epidermal growth factor receptor (EGFR, Homo sapiens, UniProt P00533, T790M)
Compound,target,assay,conditions,remaining binding [%]
NS(=O)(=O)c1cc(NC(=O)Cc2ccccc2)ccc1Oc1cccc(Cl)c1,EGFR L858R/T790M,"cell-free assay, competition with immobilised ligand",1 µM,75
COc1cnc(Nc2cccc(S(N)(=O)=O)c2)nc1N1CCN(c2ccccc2)CC1,EGFR,"binding, competition with immobilised ligand",1 µM,100
CN(CCCC(F)(F)F)c1nccc(-c2cnn3ncccc23)n1,EGFR L858R,binding,1 µM,85
CC(=O)Nc1c(C(C)=O)c(=O)n(C)c2nc(-c3ccc(Cl)cc3Cl)c(-c3ccc(Cl)cc3)cc12,EGFR del747-750/T751S,"cell-free assay, competition with immobilised ligand",1 µM,100
COc1cnc(Nc2cccc(S(N)(=O)=O)c2)nc1N1CCN(c2ccccc2)C(=O)C1,"Epidermal growth factor receptor (EGFR, Homo sapiens, UniProt P00533, A750P/del747-749)","binding, competition with immobilised ligand",1 µM,92
C[C@@H]1CN(c2cc(-c3n[nH]c4ccc(OC5(C)CC5)cc34)ncn2)C[C@H](C)O1,EGFR G719S,"cell-free assay, competition with immobilised ligand",0.1 µM,59
Cc1cnn2ncc(-c3ccnc(N(C)C)n3)c2c1,EGFR,binding,1 µM,75
O=C1NC(c2ccccn2)Sc2ccccc21 (stereo not shown),EGFR del747-750/T751S,"cell-free assay, competition with immobilised ligand",1 µM,68
CNC(=O)[C@@H]1CC[C@@H](n2c(-c3ccc4cnccc4c3)nc3ccc(C(=O)NCc4cccc(C(N)=O)c4)cc32)C1,EGFR del746-750,"binding, competition with immobilised ligand",1 µM,90
COc1ccnn2ncc(-c3ccnc(N(C)C)n3)c12,EGFR del746-750,binding,1 µM,97
CN1CCN(c2ccc(Nc3nccc(-c4cccc([N+](=O)[O-])c4)n3)cc2C(F)(F)F)CC1,EGFR L858R/T790M,binding,10 µM,29
c1cncc(-c2cccc(Nc3nccc(NC4CCCCC4)n3)c2)c1,EGFR del747-752/P753S,"binding, competition with immobilised ligand",10 µM,42
C[C@H](c1ccc(F)cc1)N(Cc1cccc(C(=O)O)c1)C(=O)c1cnc2ccccc2c1,EGFR G719S,"cell-free assay, competition with immobilised ligand",1 µM,100
COc1ncc2cc3ccccc3nc2c1C#N,EGFR,"cell-free assay, competition with immobilised ligand",5 µM,94
F[C@@H]1CCN(c2nccc(-c3cnn4ncccc34)n2)C1,EGFR G719S,binding,1 µM,100
CNCc1ccccc1-c1csc([C@H](C)Nc2nc(C)nc3cc(OC)c(OC)cc23)c1,EGFR G719C,"cell-free assay, competition with immobilised ligand",1 µM,85
O=C(NCCCN1CCOCC1)c1ccc(Nc2ncc(Cl)c(-c3ccc(Cl)s3)n2)cc1,EGFR del752-759,"binding, competition with immobilised ligand",1 µM,92
O=C(Nc1c[nH]nc1C(=O)NC1CCNCC1)c1cc(F)cc(F)c1,EGFR T790M,"binding, competition with immobilised ligand",1 µM,100
O=C(NC[C@@H]1[C@H]2CN(C(=O)OCc3cc(C(F)(F)F)cc(C(F)(F)F)c3)C[C@@H]12)c1ccc2[nH]nnc2c1,EGFR L858R,"cell-free assay, competition with immobilised ligand",1 µM,100
O=C(c1ccc(Nc2nccc(-c3cc4ccccc4s3)n2)cc1)N1CCC(N2CCCC2)CC1,EGFR,"binding, competition with immobilised ligand",1 µM,97
CN1CCN(c2ccc(Nc3nccc(-c4ccccc4)n3)cc2C(F)(F)F)CC1,EGFR del752-759,binding,10 µM,100
CN(C)c1ncc(F)c(-c2cnn3ncccc23)n1,EGFR G719C,binding,1 µM,86
Nc1ncc2c(n1)-c1c([nH]c3ccc(C#CC4CC4)cc13)CCCC2,EGFR G719C,"binding, competition with immobilised ligand",1 µM,91
Cc1nc(N2CC[C@@H](O)C2)ncc1-c1cc(C(F)(F)F)cc2[nH]ncc12,EGFR del752-759,"cell-free assay, competition with immobilised ligand",1 µM,99
O=C(c1ccc(Nc2ncc(Cl)c(-c3cc4ccccc4s3)n2)cc1)N1CCC(N2CCCC2)CC1,EGFR G719C,"binding, competition with immobilised ligand",1 µM,88
C[C@@H]1CCN(c2nccc(-c3cnn4ncccc34)n2)C1,EGFR G719S,binding,1 µM,74
O=C(c1ccc(Nc2ncc(Cl)c(-c3ccc(Cl)s3)n2)cc1)N1CCC(N2CCCC2)CC1,EGFR L858R,"binding, competition with immobilised ligand",1 µM,72
CCN1CCN(Cc2ccc(C(=O)Nc3ccc(C)c(Oc4ccc5c(c4)CC(=O)N5)c3)cc2C(F)(F)F)CC1,EGFR del747-752/P753S,"binding, competition with immobilised ligand",1 µM,100
CC1CCCN1c1nccc(-c2cnn3ncccc23)n1 (stereo not shown),"Epidermal growth factor receptor (EGFR, Homo sapiens, UniProt P00533, L861Q)",binding,1 µM,100
O=C(NCCCN1CCOCC1)c1ccc(Nc2nccc(-c3cc4ccccc4s3)n2)cc1,EGFR del746-750,"binding, competition with immobilised ligand",1 µM,100
O=C(NCC1CCOCC1)c1n[nH]cc1NC(=O)c1c(F)cccc1F,EGFR T790M,"binding, competition with immobilised ligand",1 µM,93
